Measured values: ChEMBL document CHEMBL4765336, “Discovery of coumarin derivatives as potent and selective cyclin-dependent kinase 9 (CDK9) inhibitors with high antitumour activity” (Eur J Med Chem, 2020)

Columns and labels:
[1] = Metabolic stability in human liver microsomes assessed as half life at 1 uM incubated up to 60 mins in presence of NADPH by LC-MS/MS analysis; assay type: ADME, Microsome
Summary of the method: (§1)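 Liver microsomes (0.5 mg/mL) incubated at 37 °C with compound at 1.0 μM final, 3 mM MgCl2 and 1 mM NADPH in 100 mM PBS pH 7.4. Samples taken at 0, 5, 15, 30, 60 min; remaining parent measured by LC-MS/MS. k = −slope, T1/2 = 0.693/k, CLint = k/microsomal protein concentration. Midazolam served as control.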

[2] = system: MDA-MB-231; experiment: Antiproliferative activity against human MDA-MB-231 cells assessed as inhibition of cell growth incubated for 72 hrs by Celltiter-Glo luminescent assay; assay type: functional, cell-based; details: MDA-MB-231, 72 h
Summary of the method: (§2)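 Cells seeded in growth medium and held overnight at 37 °C; medium-only wells served as background. DMSO stocks were diluted in medium to 3× final and added; cells incubated 72 h at 37 °C, 5% CO2. Viability read by CellTiter-Glo luminescence after 60 min at room temperature. IC50 from curve fit, mean of duplicate.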

[3] = Metabolic stability in human liver microsomes assessed as intrinsic clearance at 1 uM incubated up to 60 mins in presence of NADPH by LC-MS/MS analysis; assay type: ADME, Microsome; details: read-out: CLH; summary of the method: as §1
[4] = system: SW-620; experiment: Antiproliferative activity against human SW-620 cells assessed as inhibition of cell growth incubated for 72 hrs by Celltiter-Glo luminescent assay; assay type: functional, cell-based; details: SW-620, 72 h; summary of the method: as §2
[5] = system: PANC-1; experiment: Antiproliferative activity against human PANC-1 cells assessed as inhibition of cell growth incubated for 72 hrs by Celltiter-Glo luminescent assay; assay type: functional, cell-based; details: PANC-1, 72 h; summary of the method: as §2
[6] = target: CDK9/cyclin T1 (Homo sapiens, UniProt P50750); experiment: Inhibition of CDK9/Cyclin T1 (unknown origin) preincubated for 20 mins followed by ATP addition and measured after 120 mins in presence of [33P-gamma] ATP by hotspot kinase assay; assay type: protein-complex assay
Chain of CDK9/cyclin T1 (O60563 whole entry): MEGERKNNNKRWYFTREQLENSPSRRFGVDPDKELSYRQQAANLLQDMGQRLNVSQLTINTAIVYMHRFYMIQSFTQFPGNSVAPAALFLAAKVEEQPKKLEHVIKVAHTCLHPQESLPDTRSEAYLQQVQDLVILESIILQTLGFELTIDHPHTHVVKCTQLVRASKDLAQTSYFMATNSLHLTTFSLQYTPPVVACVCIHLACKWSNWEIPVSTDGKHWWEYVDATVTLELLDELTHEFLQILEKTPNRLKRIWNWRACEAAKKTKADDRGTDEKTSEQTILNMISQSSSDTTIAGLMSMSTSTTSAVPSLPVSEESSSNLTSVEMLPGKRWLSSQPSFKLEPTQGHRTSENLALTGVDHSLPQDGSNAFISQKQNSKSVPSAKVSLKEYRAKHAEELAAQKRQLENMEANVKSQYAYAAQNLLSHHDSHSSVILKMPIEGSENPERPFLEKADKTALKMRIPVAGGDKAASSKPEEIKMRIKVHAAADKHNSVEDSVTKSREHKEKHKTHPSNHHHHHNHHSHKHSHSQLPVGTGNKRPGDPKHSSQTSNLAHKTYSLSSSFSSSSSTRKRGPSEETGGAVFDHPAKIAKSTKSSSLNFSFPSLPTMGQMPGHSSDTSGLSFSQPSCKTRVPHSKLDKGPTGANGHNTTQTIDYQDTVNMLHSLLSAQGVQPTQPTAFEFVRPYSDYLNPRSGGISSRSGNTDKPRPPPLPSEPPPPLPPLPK
Chain of CDK9/cyclin T1 (P50750 whole entry): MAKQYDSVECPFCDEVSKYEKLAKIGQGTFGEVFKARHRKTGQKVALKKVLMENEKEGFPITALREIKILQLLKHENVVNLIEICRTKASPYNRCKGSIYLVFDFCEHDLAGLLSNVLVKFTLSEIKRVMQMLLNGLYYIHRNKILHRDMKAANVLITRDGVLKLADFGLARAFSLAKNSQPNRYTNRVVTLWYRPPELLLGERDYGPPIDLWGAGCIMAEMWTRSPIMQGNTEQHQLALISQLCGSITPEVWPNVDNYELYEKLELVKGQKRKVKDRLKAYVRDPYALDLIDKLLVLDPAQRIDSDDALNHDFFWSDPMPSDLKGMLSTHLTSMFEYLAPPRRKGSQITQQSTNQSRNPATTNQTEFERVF

[7] = system: MOLM-13; experiment: Antiproliferative activity against human MOLM-13 cells assessed as inhibition of cell growth incubated for 72 hrs by Celltiter-Glo luminescent assay; assay type: functional, cell-based; details: MOLM-13, 72 h; summary of the method: as §2
[8] = system: HepG2; experiment: Antiproliferative activity against human HepG2 cells assessed as inhibition of cell growth incubated for 72 hrs by Celltiter-Glo luminescent assay; assay type: functional, cell-based; details: HepG2, 72 h; summary of the method: as §2
[9] = system: BXPC-3; experiment: Antiproliferative activity against human BxPC3 cells assessed as inhibition of cell growth incubated for 72 hrs by Celltiter-Glo luminescent assay; assay type: functional, cell-based; details: BXPC-3, 72 h; summary of the method: as §2
[10] = system: MIA PaCa-2; experiment: Antiproliferative activity against human MIA PaCa-2 cells assessed as inhibition of cell growth incubated for 72 hrs by Celltiter-Glo luminescent assay; assay type: functional, cell-based; details: MIA PaCa-2, 72 h; summary of the method: as §2
[11] = Metabolic stability in dog liver microsomes assessed as half life at 1 uM incubated up to 60 mins in presence of NADPH by LC-MS/MS analysis; assay type: ADME, Canis lupus familiaris, Microsome; summary of the method: as §1
[12] = system: HCT-116; experiment: Antiproliferative activity against human HCT-116 cells assessed as inhibition of cell growth incubated for 72 hrs by Celltiter-Glo luminescent assay; assay type: functional, cell-based; details: HCT-116, 72 h; summary of the method: as §2
[13] = Metabolic stability in rat liver microsomes assessed as intrinsic clearance at 1 uM incubated up to 60 mins in presence of NADPH by LC-MS/MS analysis; assay type: ADME, Microsome; details: read-out: CLH; summary of the method: as §1
[14] = Metabolic stability in rat liver microsomes assessed as half life at 1 uM incubated up to 60 mins in presence of NADPH by LC-MS/MS analysis; assay type: ADME, Microsome; summary of the method: as §1
[15] = system: A549; experiment: Antiproliferative activity against human A549 cells assessed as inhibition of cell growth incubated for 72 hrs by Celltiter-Glo luminescent assay; assay type: functional, cell-based; details: A549, 72 h; summary of the method: as §2
[16] = system: A-375; experiment: Antiproliferative activity against human A-375 cells assessed as inhibition of cell growth incubated for 72 hrs by Celltiter-Glo luminescent assay; assay type: functional, cell-based; details: A-375, 72 h; summary of the method: as §2
[17] = Metabolic stability in monkey liver microsomes assessed as intrinsic clearance at 1 uM incubated up to 60 mins in presence of NADPH by LC-MS/MS analysis; assay type: ADME, Macaca mulatta, Microsome; details: rhesus monkey, read-out: CLH; summary of the method: as §1
[18] = Metabolic stability in dog liver microsomes assessed as intrinsic clearance at 1 uM incubated up to 60 mins in presence of NADPH by LC-MS/MS analysis; assay type: ADME, Canis lupus familiaris, Microsome; details: read-out: CLH; summary of the method: as §1
[19] = system: NCI-H460; experiment: Antiproliferative activity against human NCI-H460 cells assessed as inhibition of cell growth incubated for 72 hrs by Celltiter-Glo luminescent assay; assay type: functional, cell-based; details: NCI-H460, 72 h; summary of the method: as §2
[20] = target: CDK2/Cyclin A2 (Homo sapiens, UniProt P24941); experiment: Inhibition of CDK2/Cyclin A (unknown origin) preincubated for 20 mins followed by ATP addition and measured after 120 mins in presence of [33P-gamma] ATP by hotspot kinase assay; assay type: protein-complex assay
Summary of the method: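 Radiometric filter-binding assay: kinase and substrate in 20 mM Hepes pH 7.5, 10 mM MgCl2, 1 mM EGTA, 0.02% Brij35, 0.02 mg/mL BSA, 0.1 mM Na3VO4, 2 mM DTT, 1% DMSO. Compound (top 1/10/27 μM, 3-fold serial dilutions) preincubated 20 min at 25 °C. ATP plus [γ-33P]ATP added to 10 μM final, reacted 120 min at 25 °C. IC50 from curve fit, duplicate mean.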

[21] = system: NCI-N87; experiment: Antiproliferative activity against human NCI-N87 cells assessed as inhibition of cell growth incubated for 72 hrs by Celltiter-Glo luminescent assay; assay type: functional, cell-based; details: NCI-N87, 72 h; summary of the method: as §2
[22] = system: MV4-11; experiment: Antiproliferative activity against human MV4-11 cells assessed as inhibition of cell growth incubated for 72 hrs by Celltiter-Glo luminescent assay; assay type: functional, cell-based; details: MV4-11, 72 h; summary of the method: as §2
[23] = Metabolic stability in monkey liver microsomes assessed as half life at 1 uM incubated up to 60 mins in presence of NADPH by LC-MS/MS analysis; assay type: ADME, Macaca mulatta, Microsome; details: rhesus monkey; summary of the method: as §1

half-life at 1 µM [1]: 33.5 min
IC50 [2]: 1580 nM
microsomal CLint at 1 µM [3]: 41.4 µL/min/mg
IC50 [4]: 2700 nM
IC50 [5]: 1880 nM
IC50 [6]: 8.8 nM
IC50 [7]: 260 nM
IC50 [8]: 560 nM
IC50 [9]: 910 nM
IC50 [10]: 1600 nM
half-life at 1 µM [11]: 14.1 min
IC50 [12]: 660 nM
microsomal CLint at 1 µM [13]: 144 µL/min/mg
half-life at 1 µM [14]: 9.61 min
IC50 [15]: 2360 nM
IC50 [16]: 960 nM
microsomal CLint at 1 µM [17]: 62.5 µL/min/mg
microsomal CLint at 1 µM [18]: 98.3 µL/min/mg
IC50 [19]: 2150 nM
IC50 [20]: 1330 nM
IC50 [22]: 250 nM
half-life at 1 µM [23]: 22.2 min
Compound: COc1cc(F)ccc1-c1ccnc(Nc2ccc3c(N4CCOCC4)c(C(C)=O)c(=O)oc3c2)n1
IC50 [21]: 3.58 µM
